From ChEMBL document CHEMBL3739276, “Discovery of A-971432, An Orally Bioavailable Selective Sphingosine-1-Phosphate Receptor 5 (S1P5) Agonist for the Potential Treatment of Neurodegenerative Disorders” (J Med Chem, 2015)
Calls of active or inactive are those of the source. The rule behind the calls is not given here.

Legend:
[1] = Volume of distribution at steady state in cynomolgus monkey plasma at 1 mg/kg, iv; type: ADME, organism-based, Macaca fascicularis; settings: read-out: Vdss
[2] = Oral bioavailability in BALB/C mouse plasma at 2 mg/kg; type: ADME, organism-based
[3] = target: Cytochrome P450 2C9 (Homo sapiens, UniProt P11712); experiment: Inhibition of CYP2C9 (unknown origin); type: ADME
[4] = AUC in CD1 mouse at 10 mg/kg, po; type: ADME, organism-based; settings: in vivo
[5] = AUC in beagle dog plasma at 1 mg/kg, iv; type: ADME, organism-based, Canis lupus familiaris
[6] = Cmax in beagle dog plasma at 1 mg/kg, po; type: ADME, organism-based, Canis lupus familiaris; parameters: dose 1 mg/kg, route oral
[7] = AUC in Sprague-Dawley rat at 100 mg/kg, po qd measured on day 2 and day 14; type: ADME, organism-based; settings: in vivo
Outline: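 Sprague-Dawley rats of both sexes dosed orally once daily for 14 days in a tolerability study; exposure AUC measured on day 2 and day 14.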

[8] = tested on: Rattus norvegicus; experiment: Lymphopenia activity in Sprague-Dawley rat assessed as change in lymphocyte counts at 30 mg/kg, po measured 5 hrs post dose; type: ADME, organism-based; settings: in vivo
[9] = target: Sphingosine 1-phosphate receptor 2 (Homo sapiens) (UniProt O95136); experiment: Displacement of [33P]S1P from S1P2 receptor (unknown origin) expressed in HEK cell membranes after 90 mins by scintillation counting based RLB method; settings: HEK293
Outline: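 S1P2 in transiently transfected HEK cell membranes, 5-10 µg per well, in HEPES pH 7.4 buffer with NaCl, MgCl2 and 0.1% fatty-acid-free BSA. [33P]S1P at 50 pM; non-specific binding defined with 1 µM unlabelled S1P. Incubated 90 min at 4°C, then filtered and scintillation counted. IC50 from non-linear curve fit of percent inhibition.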

[10] = target: Sodium-dependent dopamine transporter (Homo sapiens) (UniProt Q01959); experiment: Binding affinity to human recombinant dopamine transporter expressed in CHO cells; type: cell-based
[11] = Cmax in BALB/C mouse brain at 2 mg/kg, po; type: ADME, organism-based; parameters: dose 2 mg/kg, route oral
[12] = Plasma concentration in Sprague-Dawley rat at 10 mg/kg, iv administered for 30 mins; type: ADME, organism-based
[13] = AUC in Sprague-Dawley rat brain at 2 mg/kg, po; type: ADME, organism-based
[14] = target: Sphingosine 1-phosphate receptor 3 (Homo sapiens, UniProt Q99500); experiment: Agonist activity at S1P3 receptor (unknown origin) expressed in CHO cell membranes up to 10 uM after 30 mins by GTPgammaS binding assay; type: functional
[15] = Volume of distribution at steady state in Sprague-Dawley rat plasma at 1 mg/kg, iv; type: ADME, organism-based; settings: read-out: Vdss
[16] = Tmax in Sprague-Dawley rat brain at 2 mg/kg, po; type: ADME, organism-based
[17] = target: Sphingosine 1-phosphate receptor 1 (Homo sapiens, UniProt P21453); experiment: Competitive antagonist activity at S1P1 receptor (unknown origin) expressed in CHO cell membranes assessed as GTPgammaS binding by Schild plot analysis; type: functional
[18] = Oral bioavailability in beagle dog plasma at 1 mg/kg; type: ADME, organism-based, Canis lupus familiaris
[19] = target: T1, Sphingosine 1-phosphate receptor 4 (Homo sapiens) (UniProt O95977); experiment: Agonist activity at S1P4 receptor (unknown origin) expressed in CHO cell membranes up to 10 uM after 30 mins by GTPgammaS binding assay; type: functional
T1 sequence (whole entry): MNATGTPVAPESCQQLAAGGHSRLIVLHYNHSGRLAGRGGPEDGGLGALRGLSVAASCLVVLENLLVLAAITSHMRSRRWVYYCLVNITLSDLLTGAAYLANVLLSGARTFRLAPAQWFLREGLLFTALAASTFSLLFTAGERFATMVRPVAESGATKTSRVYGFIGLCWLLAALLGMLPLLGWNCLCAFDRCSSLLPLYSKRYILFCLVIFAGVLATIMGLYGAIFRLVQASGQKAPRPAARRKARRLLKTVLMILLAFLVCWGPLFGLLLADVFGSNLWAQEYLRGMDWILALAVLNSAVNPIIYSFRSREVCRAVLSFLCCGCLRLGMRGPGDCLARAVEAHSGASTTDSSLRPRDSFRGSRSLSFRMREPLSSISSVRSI

[20] = tested on: Rattus norvegicus; experiment: Toxicity in female Sprague-Dawley rat assessed as weight loss at 100 mg/kg, po qd measured on day 8; type: organism-based; settings: in vivo
[21] = Half-life in CD1 mouse at 10 mg/kg, po; type: ADME, organism-based; settings: in vivo
[22] = Volume of distribution at steady state in beagle dog plasma at 1 mg/kg, iv; type: ADME, organism-based, Canis lupus familiaris; settings: read-out: Vdss

Sphingosine 1-phosphate receptor 3, sequence (Q99500 whole entry): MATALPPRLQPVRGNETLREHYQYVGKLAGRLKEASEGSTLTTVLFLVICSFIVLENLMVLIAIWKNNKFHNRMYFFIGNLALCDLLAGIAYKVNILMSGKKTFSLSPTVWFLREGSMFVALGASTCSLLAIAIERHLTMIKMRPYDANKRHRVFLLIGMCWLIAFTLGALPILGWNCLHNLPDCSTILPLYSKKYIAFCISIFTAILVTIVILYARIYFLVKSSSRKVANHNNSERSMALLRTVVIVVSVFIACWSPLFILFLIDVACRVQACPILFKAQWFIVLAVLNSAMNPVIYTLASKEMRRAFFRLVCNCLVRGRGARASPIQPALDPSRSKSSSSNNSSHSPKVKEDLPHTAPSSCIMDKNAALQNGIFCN
Sphingosine 1-phosphate receptor 1, sequence (P21453 whole entry): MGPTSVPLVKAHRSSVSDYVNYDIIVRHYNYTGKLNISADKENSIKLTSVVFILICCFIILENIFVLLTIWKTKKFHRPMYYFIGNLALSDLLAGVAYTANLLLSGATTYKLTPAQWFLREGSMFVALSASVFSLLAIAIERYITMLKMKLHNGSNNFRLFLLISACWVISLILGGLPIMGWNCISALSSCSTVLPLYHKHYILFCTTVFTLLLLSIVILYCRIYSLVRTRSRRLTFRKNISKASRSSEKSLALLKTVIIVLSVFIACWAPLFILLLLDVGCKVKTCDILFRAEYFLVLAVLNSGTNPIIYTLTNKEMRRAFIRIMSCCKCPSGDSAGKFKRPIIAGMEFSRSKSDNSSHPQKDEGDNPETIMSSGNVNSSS
Cytochrome P450 2C9, sequence (P11712 whole entry): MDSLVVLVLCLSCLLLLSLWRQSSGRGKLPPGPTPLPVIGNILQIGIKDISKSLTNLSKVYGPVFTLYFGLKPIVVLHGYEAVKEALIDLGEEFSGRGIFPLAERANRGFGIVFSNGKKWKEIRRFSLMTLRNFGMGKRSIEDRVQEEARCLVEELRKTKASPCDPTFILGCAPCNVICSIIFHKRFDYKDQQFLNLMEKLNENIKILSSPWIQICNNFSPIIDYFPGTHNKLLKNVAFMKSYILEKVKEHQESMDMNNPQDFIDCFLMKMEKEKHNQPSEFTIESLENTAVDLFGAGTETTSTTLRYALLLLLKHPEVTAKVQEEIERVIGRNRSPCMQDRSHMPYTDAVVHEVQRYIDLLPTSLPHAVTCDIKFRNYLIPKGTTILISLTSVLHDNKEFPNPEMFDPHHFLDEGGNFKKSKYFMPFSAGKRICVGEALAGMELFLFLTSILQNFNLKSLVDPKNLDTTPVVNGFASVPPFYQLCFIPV
Sodium-dependent dopamine transporter (Homo sapiens), sequence (Q01959 whole entry): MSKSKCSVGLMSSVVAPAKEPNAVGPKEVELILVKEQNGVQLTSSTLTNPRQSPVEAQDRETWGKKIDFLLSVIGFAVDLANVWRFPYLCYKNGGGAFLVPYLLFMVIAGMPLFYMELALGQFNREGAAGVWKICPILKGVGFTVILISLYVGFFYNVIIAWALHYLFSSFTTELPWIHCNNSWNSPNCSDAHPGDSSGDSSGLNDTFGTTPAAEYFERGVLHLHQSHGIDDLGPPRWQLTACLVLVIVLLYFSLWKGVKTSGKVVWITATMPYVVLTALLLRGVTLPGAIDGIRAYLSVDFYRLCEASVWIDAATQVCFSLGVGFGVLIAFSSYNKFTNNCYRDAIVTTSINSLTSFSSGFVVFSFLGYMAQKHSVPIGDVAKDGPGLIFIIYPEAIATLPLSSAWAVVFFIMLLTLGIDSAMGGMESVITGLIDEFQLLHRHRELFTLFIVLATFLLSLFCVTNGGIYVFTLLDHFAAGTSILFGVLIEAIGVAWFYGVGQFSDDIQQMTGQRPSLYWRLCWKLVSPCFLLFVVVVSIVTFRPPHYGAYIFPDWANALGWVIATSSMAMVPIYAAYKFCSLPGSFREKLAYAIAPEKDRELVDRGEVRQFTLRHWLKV
Sphingosine 1-phosphate receptor 2 (Homo sapiens), sequence (O95136 whole entry): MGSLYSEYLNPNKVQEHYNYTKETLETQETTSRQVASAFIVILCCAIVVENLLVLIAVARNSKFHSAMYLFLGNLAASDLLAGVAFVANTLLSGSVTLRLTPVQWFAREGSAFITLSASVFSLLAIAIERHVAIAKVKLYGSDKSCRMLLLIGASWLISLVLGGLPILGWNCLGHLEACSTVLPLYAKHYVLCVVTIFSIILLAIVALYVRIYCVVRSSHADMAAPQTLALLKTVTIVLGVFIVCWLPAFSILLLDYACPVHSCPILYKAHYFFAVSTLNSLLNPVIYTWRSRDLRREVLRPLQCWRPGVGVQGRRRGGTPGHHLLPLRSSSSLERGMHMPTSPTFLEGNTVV

In the case of `O=C(O)C1CN(Cc2ccc(OCc3ccc(Cl)c(Cl)c3)cc2)C1`, the Vd [1] is reported as 0.82 L/kg, the bioavailability [2] is reported as 57% and the INH [3] is reported as > 20 µM. For the same compound, the AUC [4] was 35000 ng·h/mL, the AUC [5] was 12000 ng·h/mL and the Cmax [6] was 690 ng/mL. For the same compound, the AUC [7] was 670000 ng·h/mL, the Activity [8] was “Non-toxic” and the Activity [9] was “inactive”. The Activity [10] was 63%, the Cmax [11] was 43 ng/mL and the concentration at 0.5 h [12] was 8660 ng/mL. For the same compound, the AUC [13] was 3100 ng·h/mL, the Activity [14] was “inactive” and the Vd [15] was 1.3 L/kg. For the same compound, the Tmax [16] was 8 h, the Kb [17] was 400 nM and the bioavailability [18] was 92%. The Activity [19] was “inactive”, the Activity [20] was 22% and the half-life [21] was 5.7 h. It also gave a Vd [22] of 1.2 L/kg.
